ChEMBL document CHEMBL3227977, “L-Chlorozotocin” (J Med Chem, 1979)

Experiments:
Mus musculus = assay: Toxicity in ip dosed CDF1 mouse; format: organism-based; conditions: in vivo
Summary of the method: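 Single-dose LD10 was found in concurrent toxicity controls using normal (non-tumor-bearing) mice, run alongside the L1210 survival experiment, with drug in physiological saline given ip.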

L1210 [1] = assay: Antineoplastic activity against mouse L1210 cells allografted in CDF1 mouse assessed as increase in host life span at 24 mg/kg, ip administered on day 1 post-tumor cell implantation; format: functional; conditions: route intraperitoneal
Summary of the method: (§1)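 Male CDF1 mice were inoculated ip with 10⁵ L1210 cells. Drug in physiological saline was given ip as a single dose on day 1 postimplant, at the maximum non-toxic dose relative to the concurrent LD10. There were 10 mice per test group and 30 in the control group, followed for 60 days. Median day of death counted dying mice only. Increase in life span excluded survivors.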

L1210 [2] = assay: Antineoplastic activity against mouse L1210 cells allografted in CDF1 mouse assessed as dose causing 50% 60-day host survival at 24 mg/kg, ip administered on day 1 post-tumor cell implantation; format: functional; conditions: route intraperitoneal; summary of the method: as §1
L1210 [3] = assay: Antineoplastic activity against mouse L1210 cells allografted in CDF1 mouse assessed as tumor growth inhibition at 24 mg/kg, ip administered on day 1 post-tumor cell implantation; format: functional; conditions: route intraperitoneal
L1210 [4] = assay: Antineoplastic activity against mouse L1210 cells allografted in CDF1 mouse assessed as median day of death at 24 mg/kg, ip administered on day 1 post-tumor cell implantation (reference value: 8 days); format: functional; conditions: route intraperitoneal; summary of the method: as §1
[5] = Therapeutic index, ratio of ED50 for antineoplastic activity against mouse L1210 cells allografted in CDF1 mouse to LD10 for CDF1 mouse; conditions: read-out: TI
Summary of the method: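 The therapeutic index is the fraction of the single-dose LD10 that gave 50% 60-day survival: ED50 divided by LD10. ED50 came from log-dose probit-survival plots in L1210-bearing male CDF1 mice (10⁵ cells ip, single ip dose in saline on day 1). LD10 came from concurrent toxicity controls.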

| Compound | LD10 (Mus musculus) | Activity (L1210 [1]) | ED50 (L1210 [2]) | LCK (L1210 [3]) | Time (L1210 [4]) | selectivity ratio [5] |
| --- | --- | --- | --- | --- | --- | --- |
| O=NN(CCCl)C(=O)N[C@@H]1C(O)O[C@@H](CO)[C@H](O)[C@H]1O (some centres not stated) | 33 mg/kg | 87% | 21 mg/kg | >=6 | 15 days | 0.64 |
| O=NN(CCCl)C(=O)N[C@H]1C(O)O[C@H](CO)[C@@H](O)[C@@H]1O (some centres not stated) [CHLOROZOTOCIN] | 30 mg/kg | 62% | 21 mg/kg | >=6 | 13 days | 0.7 |
